Source: paper PMC3779694 (Hepatology (Baltimore, Md.), 2011)
Entries after “also recorded” stand apart in the source; their conditions may differ.

Assays:
[1] = system: adults with NASH; assay: Serum caspase-3-cleaved CK-18 fragments; assay type: in vivo, human; details: mean (SD)
[2] = system: adults with NASH; assay: Exploratory pharmacokinetic/pharmacodynamic modeling; assay type: in vivo, human; details: mean exposure with 40 mg; inhibitory Emax model
[3] = system: patients with chronic hepatitis C virus (HCV) infection; details: short-term treatment; cited from earlier work
[4] = Steady-state plasma pharmacokinetics of GS-9450; assay type: in vivo, human
Outline: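 Plasma was assayed with a validated bioanalytical method. Steady-state Cmax, Tmax, T1/2 and AUCtau came from weeks 2–4 profiles by noncompartmental analysis. Trough samples were taken at weeks 1–4 and follow-up week 1. Dose proportionality of AUCtau and Cmax was tested by a power model across all fasted doses.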

[5] = system: adults with NASH; assay: Adverse events, phase 2 trial; assay type: in vivo, human; details: for Abdominal pain / Abdominal pain upper / Arthralgia / Asthenia / Back pain / Constipation / Diarrhea / Dizziness / Dry mouth / Dyspepsia / Fatigue / Gastroesophageal reflux disease / Headache / Nasopharyngitis / Nausea / No. of subjects with at least one AE / Pain in extremity / Somnolence / Total no. of events (AEs): during treatment
[6] = system: adults with NASH; assay: Serum AST, phase 2 placebo-controlled trial of GS-9450 for 4 weeks; assay type: in vivo, human; details: for AST, %Change at Week 4 / AST, Change at Week 2 / AST, Change at Week 4: mean (SD)
[7] = system: adults with NASH; assay: Serum ALT, phase 2 placebo-controlled trial of GS-9450 for 4 weeks; assay type: in vivo, human; details: for ALT, %Change at Week 4 / ALT, Change at Week 2 / ALT, Change at Week 4: mean (SD); for Observed change from baseline to week 4 in ALT, Difference T − R / Percent change from baseline to week 4 in ALT, Difference T − R / Observed change from baseline to week 4 in ALT, Least Squares Means GS-9450 (T) / Percent change from baseline to week 4 in ALT, Least Squares Means GS-9450 (T): ANCOVA model
[8] = system: adults with NASH; assay: Treatment-emergent grade 3 or 4 laboratory abnormalities, phase 2 trial
[9] = system: hepatitis C subjects; details: human, in vivo; cited from earlier work
[10] = system: subjects with a variety of chronic liver diseases, mostly chronic hepatitis C; details: five subjects with NASH, 14-day regimen; cited from earlier work
[11] = range across the GS-9450 treatment groups

## CC(C)[C@@]1(C(=O)N[C@H]2CC(=O)O[C@]2(O)CF)CC(c2nccc3ccccc23)=NO1 [GS-9450]
[1]; 1 mg once daily
  CK-18 fragments, %Change at Week 4: 23 (81) %
  CK-18 fragments, Change at Week 2: 164 (384) U/L
  CK-18 fragments, Change at Week 4: 192 (584) U/L
[1]; 5 mg once daily
  CK-18 fragments, %Change at Week 4: 25 (120) %
  CK-18 fragments, Change at Week 2: −116 (608) U/L
  CK-18 fragments, Change at Week 4: 96 (641) U/L
[1]; 10 mg once daily
  CK-18 fragments, %Change at Week 4: −26 (38) %
  CK-18 fragments, Change at Week 2: −460 (866) U/L
  CK-18 fragments, Change at Week 4: −393 (723) U/L
[1]; 10 mg
  mean CK-18 fragment levels had decreased to, by week 4: 393 (723) U/L
[1]; 40 mg once daily
  CK-18 fragments, %Change at Week 4: −19 (32) %
  CK-18 fragments, Change at Week 2: −140 (490) U/L
  CK-18 fragments, Change at Week 4: −125 (212) U/L
[1]; 40 mg
  mean CK-18 fragment levels had decreased to, by week 4: 125 (212) U/L
[2]
  response as percent of the maximal effect achievable with GS-9450 (week 4 difference in ALT or CK-18 fragments): at least 82%
[3]
  effect on ALT levels: reductions in alanine aminotransferase (ALT) levels
[4]; daily dosing, all dose groups
  time by which steady state had been reached: 2–4 weeks
[4]; fasting conditions, steady state, plasma
  median Tmax: 2 to 3 h
[4]; from 1 to 40 mg
  Cmax dose proportionality: dose-proportional
[5]; 1 mg
  frequency of treatment-emergent AEs during the 4-week on-treatment period: 77%
[5]; 1 mg (n = 26)
  Abdominal pain: 1 (4) n (%)
  Abdominal pain upper: 1 (4) n (%)
  Arthralgia: 1 (4) n (%)
  Asthenia: 1 (4) n (%)
  Back pain: 1 (4) n (%)
  Constipation: 2 (8) n (%)
  Diarrhea: 2 (8) n (%)
  Dizziness: 2 (8) n (%)
  Dry mouth: 1 (4) n (%)
  Dyspepsia: 2 (8) n (%)
  Fatigue: 6 (23) n (%)
  Gastroesophageal reflux disease: 0 n (%)
  Headache: 4 (15) n (%)
  Nasopharyngitis: 2 (8) n (%)
  Nausea: 3 (12) n (%)
  No. of subjects with at least one AE: 20 (77) n (%)
  Pain in extremity: 1 (4) n (%)
  Somnolence: 1 (4) n (%)
  Total no. of events (AEs): 62
[5]; 5 mg
  frequency of treatment-emergent AEs during the 4-week on-treatment period: 85%
[5]; 5 mg (n = 26)
  Abdominal pain: 2 (8) n (%)
  Abdominal pain upper: 1 (4) n (%)
  Arthralgia: 3 (12) n (%)
  Asthenia: 1 (4) n (%)
  Back pain: 2 (8) n (%)
  Constipation: 0 n (%)
  Diarrhea: 6 (23) n (%)
  Dizziness: 0 n (%)
  Dry mouth: 0 n (%)
  Dyspepsia: 2 (8) n (%)
  Fatigue: 5 (19) n (%)
  Gastroesophageal reflux disease: 0 n (%)
  Headache: 7 (27) n (%)
  Nasopharyngitis: 0 n (%)
  Nausea: 1 (4) n (%)
  No. of subjects with at least one AE: 22 (85) n (%)
  Pain in extremity: 0 n (%)
  Somnolence: 2 (8) n (%)
  Total no. of events (AEs): 64
[5]; 10 mg
  frequency of treatment-emergent AEs during the 4-week on-treatment period: 75%
[5]; 10 mg (n = 24)
  Abdominal pain: 1 (4) n (%)
  Abdominal pain upper: 4 (17) n (%)
  Arthralgia: 1 (4) n (%)
  Asthenia: 1 (4) n (%)
  Back pain: 0 n (%)
  Constipation: 0 n (%)
  Diarrhea: 6 (25) n (%)
  Dizziness: 0 n (%)
  Dry mouth: 2 (8) n (%)
  Dyspepsia: 1 (4) n (%)
  Fatigue: 2 (8) n (%)
  Gastroesophageal reflux disease: 0 n (%)
  Headache: 4 (17) n (%)
  Nasopharyngitis: 0 n (%)
  Nausea: 3 (13) n (%)
  No. of subjects with at least one AE: 18 (75) n (%)
  Pain in extremity: 1 (4) n (%)
  Somnolence: 0 n (%)
  Total no. of events (AEs): 67
[5]; 40 mg
  frequency of treatment-emergent AEs during the 4-week on-treatment period: 80%
[5]; 40 mg (n = 25)
  Abdominal pain: 1 (4) n (%)
  Abdominal pain upper: 1 (4) n (%)
  Arthralgia: 3 (12) n (%)
  Asthenia: 0 n (%)
  Back pain: 1 (4) n (%)
  Constipation: 2 (8) n (%)
  Diarrhea: 5 (20) n (%)
  Dizziness: 2 (8) n (%)
  Dry mouth: 1 (4) n (%)
  Dyspepsia: 1 (4) n (%)
  Fatigue: 2 (8) n (%)
  Gastroesophageal reflux disease: 3 (12) n (%)
  Headache: 4 (16) n (%)
  Nasopharyngitis: 2 (8) n (%)
  Nausea: 3 (12) n (%)
  No. of subjects with at least one AE: 20 (80) n (%)
  Pain in extremity: 2 (8) n (%)
  Somnolence: 0 n (%)
  Total no. of events (AEs): 60
[5]; 40 mg, moderate facial flushing from day 1
  subjects who left the study because of a treatment-related AE: One subject
[5]; 4 weeks, 1-40 mg
  overall safety and tolerability: safe and well tolerated
[5]; all GS-9450 doses, 4 weeks
  serious adverse events during the on-treatment period: No serious adverse events; also recorded: no serious AEs (SAEs)
[5]; all groups
  deaths during the study: no deaths
[6]; 1 mg once daily
  AST, %Change at Week 4: −2 (41) %
  AST, Change at Week 2: −4 (36) U/L
  AST, Change at Week 4: −8 (35) U/L
[6]; 5 mg once daily
  AST, %Change at Week 4: −6 (38) %
  AST, Change at Week 2: −12 (16) U/L
  AST, Change at Week 4: −5 (24) U/L
[6]; 10 mg once daily
  AST, %Change at Week 4: −16 (29) %
  AST, Change at Week 2: −22 (34) U/L
  AST, Change at Week 4: −12 (36) U/L
[6]; 40 mg
  mean AST decrease from baseline to week 4: 13 U/L
  proportion of subjects with normal AST, peak at day 3: 77%
[6]; 40 mg once daily
  AST, %Change at Week 4: −20 (26) %
  AST, Change at Week 2: −16 (20) U/L
  AST, Change at Week 4: −13 (20) U/L
[6]; 40 mg, 20% at baseline, normal 36 U/L males, 34 U/L females
  proportion of subjects with normal AST at week 4: 48%
[6]; all GS-9450 treatment groups
  mean AST within 1 week of stopping study medication: modestly above baseline levels
[6]; [11]
  AST mean (SD) changes by treatment week 4: −5 (24) to −13 (20) U/L
  AST mean changes from baseline over the first week of treatment: −9 (23) to −27 (29) U/L
[7]; 1 mg once daily
  ALT, %Change at Week 4: −8 (41) %
  ALT, Change at Week 2: −17 (31) U/L
  ALT, Change at Week 4: −14 (40) U/L
[7]; 1 mg vs. pooled placebo
  Observed change from baseline to week 4 in ALT, Difference T − R: −11 U/L
  Percent change from baseline to week 4 in ALT, Difference T − R: −6%
[7]; 1 mg
  Observed change from baseline to week 4 in ALT, Least Squares Means GS-9450 (T): −15 U/L
  Percent change from baseline to week 4 in ALT, Least Squares Means GS-9450 (T): −8%
[7]; 5 mg once daily
  ALT, %Change at Week 4: −28 (21) %
  ALT, Change at Week 2: −35 (18) U/L
  ALT, Change at Week 4: −30 (26) U/L
[7]; 5 mg vs. pooled placebo
  Observed change from baseline to week 4 in ALT, Difference T − R: −25 U/L
  Percent change from baseline to week 4 in ALT, Difference T − R: −26%
[7]; 5 mg
  Observed change from baseline to week 4 in ALT, Least Squares Means GS-9450 (T): −29 U/L
  Percent change from baseline to week 4 in ALT, Least Squares Means GS-9450 (T): −28%
[7]; 10 mg once daily
  ALT, %Change at Week 4: −30 (20) %
  ALT, Change at Week 2: −37 (23) U/L
  ALT, Change at Week 4: −30 (26) U/L
[7]; 10 mg vs. pooled placebo
  Observed change from baseline to week 4 in ALT, Difference T − R: −28 U/L
  Percent change from baseline to week 4 in ALT, Difference T − R: −28%
[7]; 10 mg
  Observed change from baseline to week 4 in ALT, Least Squares Means GS-9450 (T): −32 U/L
  Percent change from baseline to week 4 in ALT, Least Squares Means GS-9450 (T): −31%
[7]; 40 mg
  mean (SD) ALT decrease from baseline to week 4: 47 (43) U/L
  Observed change from baseline to week 4 in ALT, Least Squares Means GS-9450 (T): −43 U/L
  Percent change from baseline to week 4 in ALT, Least Squares Means GS-9450 (T): −42%
[7]; 40 mg once daily
  ALT, %Change at Week 4: −43 (19) %
  ALT, Change at Week 2: −46 (46) U/L
  ALT, Change at Week 4: −47 (43) U/L
[7]; 40 mg vs. pooled placebo
  Observed change from baseline to week 4 in ALT, Difference T − R: −39 U/L
  Percent change from baseline to week 4 in ALT, Difference T − R: −40%
[7]; 40 mg, off treatment
  mean ALT change from baseline at follow-up week 2: 16 IU/L
  mean ALT change from baseline at follow-up week 3: 13 IU/L
  mean ALT change from baseline at follow-up week 4: 12 IU/L
[7]; 40 mg, 0% at baseline, normal 43 U/L males, 34 U/L females
  proportion of subjects with normal ALT at week 4: 35%
[7]; 40 mg, 106 U/L at baseline
  mean absolute ALT value at week 4: 62 U/L
[7]; 40 mg, two subjects
  nonresponders at week 4 (decrease in ALT of <10% relative to baseline): 8%
[7]; off-treatment follow-up
  time after stopping study medication until ALT reduction was offset: ≤ 1 week
[7]; range across the GS-9450 groups (1-40 mg)
  ALT mean (SD) changes from baseline at week 4: −14 (40) to −47 (43) U/L
[8]; 1 mg, on-treatment
  treatment-emergent grade 3 elevated ALT, subjects: one subject
[8]; 5 mg
  treatment-emergent grade 3 elevated AST, subjects: one subject
  treatment-emergent grade 3 or 4 elevated serum lipase, subjects: one subject
[8]; 5, 10, or 40 mg daily, 75 patients
  treatment-emergent grade 3 or 4 ALT elevations during dosing: No treatment-emergent grade 3 or 4 ALT elevations
[9]
  drug-induced liver injury: episodes of drug-induced liver injury attributable to GS-9450 occurred

## C[C@H](NC(=O)C(=O)Nc1ccccc1C(C)(C)C)C(=O)N[C@@H](CC(=O)O)C(=O)COc1c(F)c(F)cc(F)c1F [IDN-6556]
[10]
  ALT reduction in subjects with NASH: 59%
